Source: ChEMBL document CHEMBL1155524, “Bis-azaaromatic quaternary ammonium salts as ligands for the blood-brain barrier choline transporter” (Bioorg Med Chem Lett, 2010)

assay: Binding affinity to blood-brain barrier choline transporter in rat brain assessed as inhibition of [3H]choline uptake; format: tissue-based
Outline: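 In situ rat brain perfusion (Takasato method, Allen and Smith modification). Analog co-perfused at a single concentration, with brain uptake of [3H]-choline measured. Ki is the analog concentration inhibiting 50% of [3H]-choline uptake into brain, derived from the single-concentration inhibition. n = 4–6 animals. Ki values compared by ANOVA with Bonferroni multiple comparisons test.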

| Structure (SMILES) | Ki [µM] |
| --- | --- |
| c1ccc2c[n+](CCCCCCCCCCCC[n+]3ccc4ccccc4c3)ccc2c1 | 22 |
| c1ccc2c[n+](CCCCCCCCCC[n+]3ccc4ccccc4c3)ccc2c1 | 10 |
| Cc1ccc[n+](CCCCCCCCCCC[n+]2cccc(C)c2)c1 | 36 |
| Cc1cc[n+](CCC#Cc2ccc(C#CCC[n+]3ccc(C)cc3)cc2)cc1 | 8.5 |
| CCCCCCCC[n+]1cccc([C@@H]2CCCN2C)c1 | 49 |
| c1ccc2c[n+](CCCCCC[n+]3ccc4ccccc4c3)ccc2c1 | 29 |
| Cc1ccc[n+](CCCC#Cc2cccc(C#CCCC[n+]3cccc(C)c3)c2)c1 | 140 |
| Cc1ccc[n+](CCCC#Cc2ccccc2C#CCCC[n+]2cccc(C)c2)c1 | 319 |
| Cc1ccc[n+](CCC#Cc2ccc(C#CCC[n+]3cccc(C)c3)cc2)c1 | 15 |
| Cc1ccc[n+](CCCCCCCCC[n+]2cccc(C)c2)c1 | 30 |
| Cc1ccc[n+](CCCCCC[n+]2cccc(C)c2)c1 | 26 |
| Cc1ccc[n+](CCCCCCCCCCCC[n+]2cccc(C)c2)c1 | 36 |
| Cc1ccc[n+](CCCCCCCC[n+]2cccc(C)c2)c1 | 24 |
| Cc1ccc[n+](CCCCCCCCCC[n+]2cccc(C)c2)c1 | 22 |
| Cc1cc[n+](CCC#Cc2ccc(C#CCC[n+]3ccc(C)c(C)c3)cc2)cc1C | 8.4 |
| C(#Cc1ccc(C#CCC[n+]2ccc3c(c2)CCCC3)cc1)CC[n+]1ccc2c(c1)CCCC2 | 5.4 |
| Cc1cc(C)c[n+](CCC#Cc2ccc(C#CCC[n+]3cc(C)cc(C)c3)cc2)c1 | 7.4 |
| C[N+](C)(C)CCO [CHOLINE] | 41 |
